Measurements from the EternaBench riboswitch data.

Test system: MS2 coat protein
Experiment: apparent Kd, MS2 coat protein; higher = weaker binding; RNA-MaP array; FMN 200 µM where present
Method in brief: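 Each design was made on Illumina sequencing-chip clusters by stalled E. coli RNA polymerase and titrated with SNAP-549-labelled MS2 coat protein from 0.7 or 1.5 nM, doubling to 3 µM, in the absence and then the presence of constant ligand. The buffer was 100 mM Tris-HCl pH 7.5, 80 mM KCl, 4 mM MgCl2, BSA, DTT, yeast tRNA and Tween-20. The apparent Kd is the median of filtered per-cluster fits of binding curves, with green signal normalised to red-channel RNA signal and control-cluster median Fmax.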

[1] = designed as: OFF switch for flavin mononucleotide, no ligand
[2] = ligand present: flavin mononucleotide, designed as: OFF switch for flavin mononucleotide
[3] = designed as: ON switch for flavin mononucleotide, no ligand
[4] = ligand present: flavin mononucleotide, designed as: ON switch for flavin mononucleotide

Row | Sequence | apparent Kd [1] [nM] | apparent Kd [2] [nM] | apparent Kd [3] [nM] | apparent Kd [4] [nM]
1 | AACAGUACAGGAUAUACAUGAGGAUCACCCAUGUGAGCGUUAAGUGCCGUAGCACAAAGUAGAAGGGUACUGGA | 29.9 | 92.5 |  | 
2 | GCGAUGAUCGAGAAGGCCACUACAUGAGGAUCACCCAUGUCGUGGUGUAUUGGAGGAUAUCGAUCGGCGUCUCAUGAGGACAUA | 4.65 | 5.78 |  | 
3 | UGGUUCAUGGGAGGAUAUCCUCAAGAACAUGAGGAUCACCCAUGUAAUUAUAAGCCGAAAGGCAUGGAGAAGGCCCAUGAACCU |  |  | 67.5 | 16.9
4 | AGGAUGUUAGGAUAUCGGAUAUGCUGGAGGAGGUGGAUUUACGAGAAGGAACAUGAGGAUCACCCAUGUUGGAG | 22.5 | 25.1 |  | 
5 | GUGCUAUGAGGAUAUACGUUGGUGGGCAUCUGUGUGCUCCUACAUGAGGAUCACCCAUGUAGAAGGCAUGUCAC | 12.4 | 21.9 |  | 
6 | GUACCUUAUGAGAAGGCGAUCAUGAAACAUGAUCGAGGAUAUCAUGAAAACAUGAGGAUCACCCAUGUAUGGGUAUUAUGGUAC |  |  | 49.6 | 17.7
7 | GGAUCCAACACAGGAUAUGCUGGACUUUGUCCAGCAGAAGGGUGAAGAACAUGAGGAUCACCCAUGUGGAUCCAUAUAUUUAAU |  |  | 483 | 42.4
8 | GGAUGACAAAGUCAUCCUAAACGAACAUGAGGAUCACCCAUGUAGGAUAUGCUACACAAAGUGUAGCAGAAGGACAUGUGCCUU | 37.1 | 269 |  | 
9 | UUGAUUAUACAAGGAUAUCAAUUGUAUACAAGUCUUACAUGAGGAUCACCCAUGUUAAAUUUUUUUGAGAAGGUGUAUUGUCAG |  |  | 40.2 | 24
10 | AAGUCUGUACGAGGAUAUCAGUUGUAUCUAGAUUCAACAUGAGGAUCACCCAUGUUGCAAUAGGGUGAGAAGGCGUGUGGGCAA |  |  | 101 | 25.3
11 | AAUUCGCGAGGAUAUACAUGAGGAUCACCCAUGUGUGUACGCAUGCACUUCAUAGGUUGUAGAAGGCGUGAGAU | 19.7 | 29.4 |  | 
12 | AACAAUCUAUCUGAGGAUAUCAUGAAAUAAACAUGAGGAUCACCCAUGUGUAGGAAAACUGCAUAUGAGAAGGCAGAUAGAUUGA |  |  | 930 | 43.5
13 | AGUUAUUCAGGAUAUGGUGUGUUAUACAUGAGGAUCACCCAUGUAGAUCCUGGUUAGGCCUCAGAAGGGAAUGUUA | 190 | 190 |  | 
14 | CCCUCGCGAGGAUAUGCAUCCUCCCUCAUUUCUUUCACUACACAUGAGGAUCACCCAUGUAGAAGGCGCUCUCC | 49.9 | 38.6 |  | 
15 | UGUUGUUCAGGAUAUGAUGUAUAAUACAUGAGGAUCACCCAUGUAGAUCCUGAAUUAACGUCAGAAGGGAAUGUUG | 15.1 | 17 |  | 
16 | CGGCCGGAUCGAGGAUAUAAGUCUAGGACAUGAGGAUCACCCAUGUAUGUCUUAGAAGGCGAUCCGGCCAGCCUGUUACAGGCA |  |  | 32.9 | 6.18
17 | CGGCGGAAGCAGAAGGCAUGAACGGACAUGAGGAUCACCCAUGUUGGAAACUCAUGCCCGAAAGAUGAGGAUAUGCGUCCGGGU | 71.7 | 18.5 |  | 
18 | AUGGAUAUCACAGGAUAUGAUAUGGAUACCAUAUCAGAAGGGUGAUCCAUCCUAUGUAAAUACAUGAGGAUCACCCAUGUGUCC |  |  | 15.1 | 31.6
19 | AAAACACAUGAGGAUCACCCAUGUGAGGAUAUCGUGCAGUAGACGAAAGUCUACUGCACGAGAAGGCACAAGGA | 49 | 81.3 |  | 
20 | CCCAAACUUGGGCUUGGUGGUGCAUAGGAUAUGCUUGAACAUGAGGAUCACCCAUGUACAACUGUGCAGAAGGGUGCAGGGCAA |  |  | 40.9 | 18.6
21 | GUAGCAUUCUGAGGAUAUGGGUUCCGGAAACGGACAUGAGGAUCACCCAUGUGGCGAAAGCCAUACUAGAAGGCAGUAUGCUAC |  |  | 77.9 | 7.46
22 | GAAGCAUCCAAUAACAUGAGGAUCACCCAUGUCAAAAGACGGGAGGAUAUUGAUCUGAAGAAGAUCAAGAAGGCCUGGUGCUAA |  |  | 10.1 | 7.35
23 | UUCGGGAACUCUAUGGGCCGCUACAUGAGGAUCACCCAUGUGCAGGAUAUAGGUGUCACUACCGCCUAGAAGGGCACAGAAAGA | 41.4 | 58.6 |  | 
24 | UGUUUUUAUGUAAGGAUAUGGGUUUGGUUGCGGGCUUAGAAGGUACAUGAGGAUCACCCAUGUAUUUUGUGCAU | 31.6 | 35.5 |  | 
25 | AUGGUGACGUAGAAGGGUGACAUGAGGAUCACCCAUGUGCCGAUAUAUCUCGAGAUAUGUCGGCCACAGGAUAUACGUGCCAUC |  |  | 150 | 158
26 | AAUAACAGAGGAUAUACUGUUUUAUGUGUUUAUUGUUUUAAACAUGAGGAUCACCCAUGUAGAAGGCUGAAUAA | 27.4 | 27.8 |  | 
27 | AGAUGGUAGAUAGGAUAUCAUGUGCUGACAUGAGGAUCACCCAUGUAGGGACGUCAGUCCAAUUAUGAGAAGGAUCUACCAUCU |  |  | 61 | 39.3
28 | ACUGUCCGAGAGAAGGGAACAUGAGGAUCACCCAUGUUACCUCACCUGGUGACGGAACUCCAAGUUCAGGAUAUCUCGGGCGGC | 5.14 | 7.59 |  | 

Row | Sequence | apparent Kd [1] [nM] | apparent Kd [2] [nM] | apparent Kd [3] [nM] | apparent Kd [4] [nM]
29 | GCGGCUCCUGACAUGAGGAUCACCCAUGUUUAAUUAUUAAAUCAGGAUAUCCUCUCGAAACGAGAGGAGAAGGGAUAAGCUGCU |  |  | 5.6 | 6.44
30 | UCCCGUGUGGAAGGAUAUAGGACGAGGUGGGACAUGAGGAUCACCCAUGUGCUAGAAGGUCCGCAGCCGAUUGGCUUUUACGUG | 9.2 | 28.1 |  | 
31 | ACGAAACAUGAGGAUCACCCAUGUGAGGAUAUGUAAAUACUAGACAAAUAACAGAAAAACAGAAGGCACUCAGA | 24.3 | 22 |  | 
32 | GCCAGGAUGUAAGGAUAUGCUGAGGAUAACUCAGCAGAAGGUACAUGAGGAUCACCCAUGUAAUCCAAUAAUAAAUAACCUGGC | 11.8 | 23.8 |  | 
33 | GCAUGUAAGUAGAAGGGCAGAUAUUUUGAUACUGCAGGAUAUGCAGAAUCAUAUCCACAUGAUAACAUGAGGAUCACCCAUGUA | 32.7 | 25.6 |  | 
34 | GGGCGGCGAGGAUAUGCAGGGCGGGCGCGCGGGCGCGCGCGACAUGAGGAUCACCCAUGUAGAAGGCGCCGGGC | 19.1 | 129 |  | 
35 | CCUUGGAUUGAGGAUAUAUGAACCUUUACGGUUGUAGAAGGCAGGACAUGAGGAUCACCCAUGUGGUGGCGCUC | 1280 | 1010 |  | 
36 | GUAGCAUACCGAGGAUAUUCAUACCGGAAACGGACAUGAGGAUCACCCAUGUUUAGAAAUAAUUGGGAGAAGGCGGAAUGCUAC |  |  | 232 | 44.7
37 | UUUACAUGAGGAUCACCCAUGUCUUGCAAGAUGAGUUCUGGUGAGGAUAUACAUGAUAAAGAACUGUAGAAGGCACUGGGUACA |  |  | 305 | 362
38 | CAUCAGGUACGAGGAUAUCCGCGAUCUCUUCGAGGAGAAGGCGUACAUGAGGAUCACCCAUGUGGGCGAGGCAGACGAAGUCUG | 96.3 | 60.9 |  | 
39 | CAGGUAGACUGAGGAUAUACAAAGACCUAGUUUAUCUAGGUCAACAUCACAUGAGGAUCACCCAUGUAGAAGGCAGUCUGCCUG | 15.4 | 24.7 |  | 
40 | AACAUCGCAGGAUAUUCGUGCUCAGACAUGAGGAUCACCCAUGUUUGGUGGGUUGGAGAAGGAGAAGGGCGAUGGA | 103 | 137 |  | 
41 | UAGGACGUCGUAGGAUAUGUAGGAUAUUCCUACAUGAGGAUCACCCAUGUUGACAUGGAAGAAGGACAGAAGGACGAUGUCCAU |  |  | 224 | 4.61
42 | GUCAAGUGAGGAUAUGAUUGUACAACAGACUAGCAUCUGCAUCAGAAGGCACAUGAGGAUCACCCAUGUUUGUC | 17.5 | 17.7 |  | 
43 | AUUUAGUGCGAGAAGGCGUGGUCACAUGAGGAUCACCCAUGUCAGUACACGAGGAUAUCGAUUCGCUAUGUAAACAUAUGCGAC |  |  | 66.8 | 6.62
44 | UAUUACCUAGGAUAUACAUGAGGAUCACCCAUGUCACGGGUCAACUUGUCCUAUGCGUGUAGAAGGAGGGACCC | 19.8 | 21.3 |  | 
45 | UGAUCUAUGUAGAAGGCCCAUAUCUAUAUUUAGGGAGGAUAUACAUGAGGAUCACCCAUGUAUAGAGCUAGUGGACUGGUCACC | 37.7 | 48.1 |  | 
46 | GUCAGCUCGUGAGGAUAUACAACACUGCUUCGGCAGUGUAUUAAUAUCACAUGAGGAUCACCCAUGUAGAAGGCACGAGCUGAU | 5.07 | 5.81 |  | 
47 | AACAGCUCGUCAGGAUAUAUUAUCUUUUAAUGUAUUAAUGUACAUGAGGAUCACCCAUGUUGUUUGUAGAAGGGACGAGCUGAA | 8.88 | 9.34 |  | 
48 | GCGUAUAUAUGUUUUAUUUAACAGUCAGAAGGUGAUAAUACGACAUGAGGAUCACCCAUGUAAUUCAAGGAUAUGAUCUUACGC |  |  | 117 | 20.1
49 | AGGUGUAGAGGAUAUCGAGUUCUUUACAUGAGGAUCACCCAUGUCCUGGGCACCCAGGACUGAGAAGGCUACACCA | 478 | 180 |  | 
50 | UUCAUGUGAGGAUAUAAAAGGAAGGUGGUAUCUAUCAACAAUUAGAAGGCACAUGAGGAUCACCCAUGUCUGAA | 67 | 60.9 |  | 
51 | UAGGUUGUCGUAGGAUAUGUAGGAUAUUCCUACAUGAGGAUCACCCAUGUUAGCAUGGAAGAAGGACAGAAGGACGAUGACCUU |  |  | 889 | 15.6
52 | GCCUCAUAGUAGAAGGGACUUCGGCUGUUAAGCAUCAUCUCCAUUUCACAUGAGGAUCACCCAUGUCAGGAUAUACUAAGAGGC | 10.3 | 24.9 |  | 
53 | AAAAAACAAGGAUAUACGCAGGAGGGUUGUCUUAAUUUUUGACAUGAGGAUCACCCAUGUAGAAGGUGUUAAAA | 237 | 507 |  | 
54 | GGAUAGGACAGAGGAUAUACGUGCUAGAGAUACUAGCAAAAUCUCCUCACAUGAGGAUCACCCAUGUAGAAGGCUGUCCUAUCG | 9.85 | 201 |  | 
55 | CAGGAUCAAGGAUAUCAUCGACGGAACAUGAGGAUCACCCAUGUGAUUGUGCUCUCCUUGUGAGAAGGUGGCGAAU | 38.5 | 36.7 |  | 
